From ChEMBL document CHEMBL4118021, “Studies of TAK1-centered polypharmacology with novel covalent TAK1 inhibitors” (Bioorg Med Chem, 2017)
Active and inactive are the calls of the source. No cut-off for these calls is given here.

Columns and labels:
[1] = target: T1, Dual specificity mitogen-activated protein kinase kinase 3 (Homo sapiens) (UniProt P46734); test: Inhibition of full length human MEK3 (1 to 318 residues) expressed in mammalian expression system assessed as enzyme activity at 10 uM by KINOMEScan assay relative to control; design: scale not given: the % may be the effect or the level left
T1 sequence (whole entry): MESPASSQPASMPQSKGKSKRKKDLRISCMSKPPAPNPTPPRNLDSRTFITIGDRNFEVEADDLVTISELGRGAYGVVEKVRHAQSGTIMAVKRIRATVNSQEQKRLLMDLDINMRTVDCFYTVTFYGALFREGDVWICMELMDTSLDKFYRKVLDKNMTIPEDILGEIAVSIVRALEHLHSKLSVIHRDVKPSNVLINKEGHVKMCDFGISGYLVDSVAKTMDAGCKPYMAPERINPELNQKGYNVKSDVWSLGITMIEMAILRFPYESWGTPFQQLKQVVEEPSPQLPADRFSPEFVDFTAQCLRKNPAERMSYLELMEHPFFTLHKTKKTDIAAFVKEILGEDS
How it was run: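 In vitro ATP-site competition binding assay (KinomeScan) across a panel of 456 kinases. Compound was tested at 1 and 10 μM. The read-out is the binding inhibition score relative to control.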

[2] = target: NAD(P)H dehydrogenase [quinone] 1 (Homo sapiens) (UniProt P15559); test: Binding affinity to NQO1 in human NCI-H23 cells at 1 uM by mass spectrometry based pull down assay; type: cell-based
[3] = target: X antigen family member 1 (Homo sapiens) (UniProt Q9HD64); test: Binding affinity to XAGE1B in human NCI-H23 cells at 1 uM by mass spectrometry based pull down assay; type: cell-based
[4] = target: Serine/threonine-protein kinase WNK1 (Homo sapiens) (UniProt Q9H4A3); test: Binding affinity to WNK1 in human NCI-H23 cells at 1 uM by mass spectrometry based pull down assay; type: cell-based
[5] = target: 80S Ribosome (Homo sapiens) (UniProt P08865+P42677+P62753+P15880+P23396+P61247+P62701+P22090+P46782+P62081+P62241+P46781+P46783+P62280+P25398+P62277+P62263+P62841+P62244+P62249+P08708+P62269+P39019+P60866+P63220+P62266+P62847+P62851+P62854+P62979+P62857+P62273+P62861+P39023+P36578+P46777+Q02878+P18124+P62424+P62917+P32969+P27635+P62906+P62913+P30050+P26373+P40429+P50914+P61313+P18621+Q07020+Q02543+P84098+P46778+P35268+P62829+P62750+P83731+P61254+P61353+P46776+P46779+P47914+P62888+P62899+P62910+P49207+P42766+P18077+Q9Y3U8+P83881+P61927+P61513+P63173+P62891+P62945+P05388+P05386); test: Binding affinity to RPL24 in human NCI-H23 cells at 1 uM by mass spectrometry based pull down assay; type: cell-based
[6] = target: Methylosome protein WDR77 (Homo sapiens) (UniProt Q9BQA1); test: Binding affinity to WDR77 in human NCI-H23 cells at 1 uM by mass spectrometry based pull down assay; type: cell-based
[7] = target: Poly(rC)-binding protein 1 (Homo sapiens) (UniProt Q15365); test: Binding affinity to PCBP1 in human NCI-H23 cells at 1 uM by mass spectrometry based pull down assay; type: cell-based
[8] = target: ADP-ribosylation factor-like protein 8B (Homo sapiens) (UniProt Q9NVJ2); test: Binding affinity to ARL8B in human NCI-H358 cells at 1 uM by mass spectrometry based pull down assay; type: cell-based
[9] = target: T2, Serine/threonine-protein kinase Nek9 (Homo sapiens) (UniProt Q8TD19); test: Binding affinity to NEK9 in human NCI-H358 cells at 1 uM by mass spectrometry based pull down assay; type: cell-based
T2 sequence (whole entry): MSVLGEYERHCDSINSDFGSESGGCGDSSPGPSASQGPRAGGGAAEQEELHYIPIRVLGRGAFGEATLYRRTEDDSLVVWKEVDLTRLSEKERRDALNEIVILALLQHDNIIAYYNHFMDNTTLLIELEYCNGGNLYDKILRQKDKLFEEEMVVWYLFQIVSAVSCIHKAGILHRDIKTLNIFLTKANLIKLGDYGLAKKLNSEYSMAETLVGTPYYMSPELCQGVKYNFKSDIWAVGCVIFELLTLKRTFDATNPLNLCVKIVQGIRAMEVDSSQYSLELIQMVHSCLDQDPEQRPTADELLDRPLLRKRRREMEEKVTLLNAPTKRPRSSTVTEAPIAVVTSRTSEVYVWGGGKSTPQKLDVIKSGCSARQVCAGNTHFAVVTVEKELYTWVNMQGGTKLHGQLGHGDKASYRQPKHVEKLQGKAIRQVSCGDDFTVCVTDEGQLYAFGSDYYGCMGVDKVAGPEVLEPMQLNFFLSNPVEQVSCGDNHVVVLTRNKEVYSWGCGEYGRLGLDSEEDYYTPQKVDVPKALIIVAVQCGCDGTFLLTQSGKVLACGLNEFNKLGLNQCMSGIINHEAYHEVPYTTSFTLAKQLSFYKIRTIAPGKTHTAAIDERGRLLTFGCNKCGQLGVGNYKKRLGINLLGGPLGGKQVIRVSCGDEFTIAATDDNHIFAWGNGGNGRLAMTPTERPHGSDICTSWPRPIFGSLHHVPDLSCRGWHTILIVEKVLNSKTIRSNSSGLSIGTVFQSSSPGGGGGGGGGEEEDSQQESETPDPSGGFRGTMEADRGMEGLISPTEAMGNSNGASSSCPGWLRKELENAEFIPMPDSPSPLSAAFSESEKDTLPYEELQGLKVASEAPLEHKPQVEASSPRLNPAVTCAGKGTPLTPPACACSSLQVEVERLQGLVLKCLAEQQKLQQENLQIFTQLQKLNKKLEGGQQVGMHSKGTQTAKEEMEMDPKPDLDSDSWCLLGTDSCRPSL

[10] = target: Catenin alpha-1 (Homo sapiens) (UniProt P35221); test: Binding affinity to CTNNA1 in human NCI-H358 cells at 1 uM by mass spectrometry based pull down assay; type: cell-based
[11] = target: Serine/threonine-protein phosphatase 2A catalytic subunit beta isoform (Homo sapiens) (UniProt P62714); test: Binding affinity to PPP2CB in human NCI-H358 cells at 1 uM by mass spectrometry based pull down assay; type: cell-based
[12] = target: ADP-ribosylation factor 5 (Homo sapiens) (UniProt P84085); test: Binding affinity to ARF5 in human NCI-H358 cells at 1 uM by mass spectrometry based pull down assay; type: cell-based
[13] = target: ATP synthase F(1) complex subunit alpha, mitochondrial (Homo sapiens) (UniProt P25705); test: Binding affinity to ATP5A1 in human NCI-H358 cells at 1 uM by mass spectrometry based pull down assay; type: cell-based
Sequence of ATP synthase F(1) complex subunit alpha, mitochondrial (Homo sapiens) (P25705 whole entry, one chain of several): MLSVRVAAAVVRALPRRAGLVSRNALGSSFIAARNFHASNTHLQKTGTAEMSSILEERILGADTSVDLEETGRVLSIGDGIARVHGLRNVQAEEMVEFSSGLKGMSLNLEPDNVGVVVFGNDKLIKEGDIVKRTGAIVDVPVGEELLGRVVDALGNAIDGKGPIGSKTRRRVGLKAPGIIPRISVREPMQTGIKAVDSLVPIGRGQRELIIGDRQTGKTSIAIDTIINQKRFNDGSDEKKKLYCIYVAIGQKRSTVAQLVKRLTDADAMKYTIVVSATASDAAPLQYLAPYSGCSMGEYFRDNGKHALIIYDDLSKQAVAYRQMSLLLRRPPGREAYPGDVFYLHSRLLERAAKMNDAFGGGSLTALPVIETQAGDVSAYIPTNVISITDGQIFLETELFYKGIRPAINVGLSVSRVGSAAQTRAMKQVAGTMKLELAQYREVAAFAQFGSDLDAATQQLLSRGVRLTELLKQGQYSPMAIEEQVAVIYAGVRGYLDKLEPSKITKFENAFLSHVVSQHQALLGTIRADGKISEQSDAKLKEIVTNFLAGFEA

Sequence of Serine/threonine-protein phosphatase 2A catalytic subunit beta isoform (Homo sapiens) (P62714 whole entry, canonical isoform): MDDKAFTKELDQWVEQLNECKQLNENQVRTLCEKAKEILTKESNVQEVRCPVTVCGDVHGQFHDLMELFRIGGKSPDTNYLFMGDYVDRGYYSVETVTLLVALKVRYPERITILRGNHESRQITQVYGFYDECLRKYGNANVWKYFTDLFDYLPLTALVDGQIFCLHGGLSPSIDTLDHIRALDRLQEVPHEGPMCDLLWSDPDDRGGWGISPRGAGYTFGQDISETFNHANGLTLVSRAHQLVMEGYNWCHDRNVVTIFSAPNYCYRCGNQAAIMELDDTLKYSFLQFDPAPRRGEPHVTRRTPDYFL
Sequence of Serine/threonine-protein kinase WNK1 (Homo sapiens) (Q9H4A3 whole entry, looked up): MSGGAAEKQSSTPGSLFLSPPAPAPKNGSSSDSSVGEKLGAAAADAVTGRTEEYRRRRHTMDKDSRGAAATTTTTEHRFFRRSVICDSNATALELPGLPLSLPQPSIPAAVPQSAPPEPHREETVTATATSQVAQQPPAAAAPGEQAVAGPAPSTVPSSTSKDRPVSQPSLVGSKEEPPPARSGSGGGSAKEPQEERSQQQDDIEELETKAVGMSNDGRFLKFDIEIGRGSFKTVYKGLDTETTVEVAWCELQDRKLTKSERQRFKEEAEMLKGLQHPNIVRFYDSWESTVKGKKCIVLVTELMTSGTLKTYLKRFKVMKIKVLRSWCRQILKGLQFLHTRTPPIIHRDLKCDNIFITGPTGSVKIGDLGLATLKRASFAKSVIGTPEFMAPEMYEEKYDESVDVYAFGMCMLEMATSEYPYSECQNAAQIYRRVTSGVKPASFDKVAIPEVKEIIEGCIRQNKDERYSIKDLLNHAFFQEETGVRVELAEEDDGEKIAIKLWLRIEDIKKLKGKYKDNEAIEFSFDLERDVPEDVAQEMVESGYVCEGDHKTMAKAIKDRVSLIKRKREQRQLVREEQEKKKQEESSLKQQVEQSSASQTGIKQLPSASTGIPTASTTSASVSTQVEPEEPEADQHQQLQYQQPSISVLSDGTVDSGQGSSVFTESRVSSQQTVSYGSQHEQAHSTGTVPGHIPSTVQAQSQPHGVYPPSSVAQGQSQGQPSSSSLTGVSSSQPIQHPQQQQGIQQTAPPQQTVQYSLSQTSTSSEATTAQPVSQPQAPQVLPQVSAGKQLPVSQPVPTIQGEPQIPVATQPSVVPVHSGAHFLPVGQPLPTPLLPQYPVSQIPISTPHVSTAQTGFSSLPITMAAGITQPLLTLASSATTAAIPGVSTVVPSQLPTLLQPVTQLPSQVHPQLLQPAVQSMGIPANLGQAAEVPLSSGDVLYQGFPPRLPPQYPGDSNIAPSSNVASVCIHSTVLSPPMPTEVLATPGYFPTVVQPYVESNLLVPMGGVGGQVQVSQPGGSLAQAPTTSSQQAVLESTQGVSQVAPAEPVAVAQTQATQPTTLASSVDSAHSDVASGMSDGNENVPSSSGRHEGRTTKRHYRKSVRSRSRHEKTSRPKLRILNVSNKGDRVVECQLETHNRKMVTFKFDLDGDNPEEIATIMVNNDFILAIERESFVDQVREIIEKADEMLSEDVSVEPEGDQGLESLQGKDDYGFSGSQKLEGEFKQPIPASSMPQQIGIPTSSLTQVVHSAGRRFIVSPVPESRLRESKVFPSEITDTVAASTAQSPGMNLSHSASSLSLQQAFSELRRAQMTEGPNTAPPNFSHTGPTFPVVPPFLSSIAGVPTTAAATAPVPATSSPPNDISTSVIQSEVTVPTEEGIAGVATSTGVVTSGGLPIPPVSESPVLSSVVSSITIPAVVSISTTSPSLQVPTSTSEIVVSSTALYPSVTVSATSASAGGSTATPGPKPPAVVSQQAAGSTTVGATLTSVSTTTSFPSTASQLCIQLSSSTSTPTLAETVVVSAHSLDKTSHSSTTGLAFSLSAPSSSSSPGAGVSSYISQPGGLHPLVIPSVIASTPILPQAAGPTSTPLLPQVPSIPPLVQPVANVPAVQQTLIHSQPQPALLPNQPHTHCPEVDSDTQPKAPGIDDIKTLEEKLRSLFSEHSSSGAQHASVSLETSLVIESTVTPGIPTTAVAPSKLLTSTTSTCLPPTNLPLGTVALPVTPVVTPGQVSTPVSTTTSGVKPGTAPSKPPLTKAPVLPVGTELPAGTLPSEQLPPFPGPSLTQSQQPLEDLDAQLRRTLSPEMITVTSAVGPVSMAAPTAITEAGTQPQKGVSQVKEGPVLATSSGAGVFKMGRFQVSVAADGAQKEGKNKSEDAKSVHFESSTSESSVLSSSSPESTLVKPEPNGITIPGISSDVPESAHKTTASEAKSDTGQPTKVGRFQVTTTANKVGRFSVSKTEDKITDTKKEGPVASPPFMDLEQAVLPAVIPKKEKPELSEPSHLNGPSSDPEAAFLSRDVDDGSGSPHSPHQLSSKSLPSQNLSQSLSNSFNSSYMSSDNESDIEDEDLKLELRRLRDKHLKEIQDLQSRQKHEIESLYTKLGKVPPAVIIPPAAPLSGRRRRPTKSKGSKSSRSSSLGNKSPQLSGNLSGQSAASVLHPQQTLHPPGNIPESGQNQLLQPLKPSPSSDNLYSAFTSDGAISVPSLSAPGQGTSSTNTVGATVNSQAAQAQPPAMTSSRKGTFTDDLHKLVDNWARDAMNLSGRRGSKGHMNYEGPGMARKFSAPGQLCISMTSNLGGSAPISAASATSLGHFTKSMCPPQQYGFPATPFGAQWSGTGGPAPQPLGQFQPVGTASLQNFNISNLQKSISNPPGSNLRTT
Sequence of X antigen family member 1 (Homo sapiens) (Q9HD64 whole entry): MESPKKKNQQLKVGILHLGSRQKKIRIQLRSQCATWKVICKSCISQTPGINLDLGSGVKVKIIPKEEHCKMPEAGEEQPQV
Sequence of Poly(rC)-binding protein 1 (Homo sapiens) (Q15365 whole entry): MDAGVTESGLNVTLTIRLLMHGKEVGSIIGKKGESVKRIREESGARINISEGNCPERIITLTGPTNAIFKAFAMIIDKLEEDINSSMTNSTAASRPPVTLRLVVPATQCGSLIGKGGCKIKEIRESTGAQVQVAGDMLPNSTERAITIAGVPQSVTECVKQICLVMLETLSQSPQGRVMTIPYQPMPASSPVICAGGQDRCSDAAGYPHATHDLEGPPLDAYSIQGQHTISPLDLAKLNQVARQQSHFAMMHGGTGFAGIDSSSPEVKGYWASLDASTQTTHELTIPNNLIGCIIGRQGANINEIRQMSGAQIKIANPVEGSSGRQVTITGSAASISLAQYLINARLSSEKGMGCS
Sequence of NAD(P)H dehydrogenase [quinone] 1 (Homo sapiens) (P15559 whole entry): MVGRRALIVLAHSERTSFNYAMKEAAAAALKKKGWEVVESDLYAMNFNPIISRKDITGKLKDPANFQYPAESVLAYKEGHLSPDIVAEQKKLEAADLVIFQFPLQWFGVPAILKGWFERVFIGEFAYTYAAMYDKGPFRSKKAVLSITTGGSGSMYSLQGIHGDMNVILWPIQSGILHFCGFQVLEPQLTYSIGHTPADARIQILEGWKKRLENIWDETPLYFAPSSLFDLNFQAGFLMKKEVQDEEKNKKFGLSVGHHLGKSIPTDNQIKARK
Sequence of Catenin alpha-1 (Homo sapiens) (P35221 whole entry, canonical isoform): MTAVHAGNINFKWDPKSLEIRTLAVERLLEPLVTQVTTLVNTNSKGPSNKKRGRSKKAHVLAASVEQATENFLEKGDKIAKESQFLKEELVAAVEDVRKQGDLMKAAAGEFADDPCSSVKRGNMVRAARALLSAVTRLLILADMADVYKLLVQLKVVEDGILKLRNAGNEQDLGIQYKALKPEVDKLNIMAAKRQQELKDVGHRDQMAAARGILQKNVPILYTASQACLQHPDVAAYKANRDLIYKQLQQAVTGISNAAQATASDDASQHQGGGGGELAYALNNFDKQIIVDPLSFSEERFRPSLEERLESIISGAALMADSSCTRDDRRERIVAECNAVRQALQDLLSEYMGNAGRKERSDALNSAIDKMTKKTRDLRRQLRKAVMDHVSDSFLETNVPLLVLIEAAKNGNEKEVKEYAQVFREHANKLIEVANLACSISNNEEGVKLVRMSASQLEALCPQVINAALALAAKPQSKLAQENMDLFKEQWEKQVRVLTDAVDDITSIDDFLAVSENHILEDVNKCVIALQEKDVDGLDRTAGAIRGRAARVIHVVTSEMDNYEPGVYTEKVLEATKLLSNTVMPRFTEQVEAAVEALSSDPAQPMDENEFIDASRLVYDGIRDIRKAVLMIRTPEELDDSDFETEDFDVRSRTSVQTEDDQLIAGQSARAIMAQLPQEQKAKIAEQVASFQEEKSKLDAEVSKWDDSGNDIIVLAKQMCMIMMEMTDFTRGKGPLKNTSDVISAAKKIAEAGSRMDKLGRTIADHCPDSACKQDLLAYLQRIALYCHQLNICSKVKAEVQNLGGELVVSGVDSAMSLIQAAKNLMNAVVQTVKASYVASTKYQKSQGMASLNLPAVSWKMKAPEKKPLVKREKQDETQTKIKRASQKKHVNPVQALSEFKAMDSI
Sequence of ADP-ribosylation factor 5 (Homo sapiens) (P84085 whole entry): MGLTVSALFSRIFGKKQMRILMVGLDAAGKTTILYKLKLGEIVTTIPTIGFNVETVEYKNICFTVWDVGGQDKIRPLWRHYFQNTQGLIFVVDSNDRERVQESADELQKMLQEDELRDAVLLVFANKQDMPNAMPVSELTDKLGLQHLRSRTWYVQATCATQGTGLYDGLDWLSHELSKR

| SMILES | Activity [1] [%] | Activity [2] | Activity [3] | Activity [4] | Activity [5] | Activity [6] | Activity [7] | Activity [8] | Activity [9] | Activity [10] | Activity [11] | Activity [12] | Activity [13] |
| --- | --- | --- | --- | --- | --- | --- | --- | --- | --- | --- | --- | --- | --- |
| COc1cc(O)c2c(c1)/C=C/C[C@H](O)[C@H](O)C(=O)/C=C\C[C@H](C)OC2=O | 1.4 |  |  |  |  |  |  |  |  |  |  |  |  |
| C=CC(=O)Nc1ccccc1Nc1nc(Nc2ccc(N3CCN(CCOCCOCCOCCNC(=O)CCCC[C@@H]4SC[C@@H]5NC(=O)N[C@@H]54)CC3)cc2)ncc1Cl |  | Active | Active | Active | Active | Active | Active | Active | Active | Active | Active | Active | Active |
